Results published in ChEMBL document CHEMBL4321820, “Identification and Optimization of Mechanism-Based Fluoroallylamine Inhibitors of Lysyl Oxidase-like 2/3” (J Med Chem, 2019).

Assays:
Protein-lysine 6-oxidase = molecular target: T1, Protein-lysine 6-oxidase (Bos taurus, UniProt P33072); assay: Inhibition of LOX in bovine aorta using putrescine as substrate preincubated with enzyme for 30 mins followed by substrate addition and measured every 2.5 mins for 30 mins by Amplex-Red oxidation assay; assay type: tissue-based
T1 sequence (P33072 whole entry): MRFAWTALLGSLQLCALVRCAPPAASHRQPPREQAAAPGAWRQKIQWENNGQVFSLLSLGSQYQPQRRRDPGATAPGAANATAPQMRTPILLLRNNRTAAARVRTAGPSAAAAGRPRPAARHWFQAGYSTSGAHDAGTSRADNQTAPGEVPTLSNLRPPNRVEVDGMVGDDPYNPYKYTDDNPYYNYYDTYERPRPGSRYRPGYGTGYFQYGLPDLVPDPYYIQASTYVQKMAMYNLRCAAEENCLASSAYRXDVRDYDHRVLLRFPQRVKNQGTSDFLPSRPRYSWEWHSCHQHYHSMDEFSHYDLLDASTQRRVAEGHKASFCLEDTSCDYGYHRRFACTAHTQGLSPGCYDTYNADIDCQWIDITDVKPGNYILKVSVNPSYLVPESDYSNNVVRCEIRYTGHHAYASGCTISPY
How it was run: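 LOX extracted from calf aorta after PBS washing with 4 M urea/50 mM borate pH 8.2, concentrated on 10 kDa filters into 1.2 M urea/borate with protease inhibitors. Preincubated 30 min at 37 °C with compound, then Amplex Red/HRP with 10 mM putrescine; fluorescence read every 2.5 min for 30 min.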

Lysyl oxidase homolog 2 = molecular target: T2, Lysyl oxidase homolog 2 (Homo sapiens, UniProt Q9Y4K0); assay: Inhibition of recombinant human C-terminal His-tagged […] (1-774 residues) expressed in mouse myeloma cells using putrescine as substrate preincubated with enzyme for 30 mins followed by substrate addition and measured every 2.5 mins for 30 mins by Amplex-Red oxidation assay
T2 sequence (Q9Y4K0 whole entry): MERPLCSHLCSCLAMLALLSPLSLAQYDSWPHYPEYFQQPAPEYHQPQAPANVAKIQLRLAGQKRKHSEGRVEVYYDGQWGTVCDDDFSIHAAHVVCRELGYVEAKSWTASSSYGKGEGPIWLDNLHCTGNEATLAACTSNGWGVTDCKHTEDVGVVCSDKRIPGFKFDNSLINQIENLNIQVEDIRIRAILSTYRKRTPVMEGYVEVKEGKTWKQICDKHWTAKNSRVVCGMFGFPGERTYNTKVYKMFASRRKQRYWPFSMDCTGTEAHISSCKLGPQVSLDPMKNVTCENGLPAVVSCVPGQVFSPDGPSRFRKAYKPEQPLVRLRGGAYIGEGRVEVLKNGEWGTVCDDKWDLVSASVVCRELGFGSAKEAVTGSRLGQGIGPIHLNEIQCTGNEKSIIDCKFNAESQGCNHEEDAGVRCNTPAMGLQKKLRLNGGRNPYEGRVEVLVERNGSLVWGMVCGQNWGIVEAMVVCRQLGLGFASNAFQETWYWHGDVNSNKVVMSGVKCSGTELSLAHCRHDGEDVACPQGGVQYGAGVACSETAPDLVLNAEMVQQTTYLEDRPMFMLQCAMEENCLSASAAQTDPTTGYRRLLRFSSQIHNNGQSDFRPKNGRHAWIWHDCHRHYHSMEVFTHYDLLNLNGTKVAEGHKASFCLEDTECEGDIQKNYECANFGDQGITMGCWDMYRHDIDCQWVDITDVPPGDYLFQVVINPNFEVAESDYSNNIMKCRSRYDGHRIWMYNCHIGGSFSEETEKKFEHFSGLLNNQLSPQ
How it was run: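 LOXL2 enzyme preincubated with compound for 30 min at 37 °C, then Amplex Red (120 µM) / HRP (1.5 U/mL) mix containing 5 mM putrescine added. Buffer: 1.2 M urea, 50 mM sodium borate, pH 8.2. H2O2 fluorescence (ex 565/em 590) read every 2.5 min for 30 min at 37 °C; BAPN 100 µM as positive control; n≥2.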

[1] = molecular target: T3, Amine oxidase [copper-containing] 3 (Homo sapiens, UniProt Q16853); assay: Substrate activity at recombinant human SSAO assessed as compound oxidation by measuring oxidative turnover at 30 uM measured for 40 mins by horseradish peroxidase-coupled amplex red reagent-based fluorometric assay relative to DMSO; assay type: ADME
T3 sequence (Q16853 whole entry): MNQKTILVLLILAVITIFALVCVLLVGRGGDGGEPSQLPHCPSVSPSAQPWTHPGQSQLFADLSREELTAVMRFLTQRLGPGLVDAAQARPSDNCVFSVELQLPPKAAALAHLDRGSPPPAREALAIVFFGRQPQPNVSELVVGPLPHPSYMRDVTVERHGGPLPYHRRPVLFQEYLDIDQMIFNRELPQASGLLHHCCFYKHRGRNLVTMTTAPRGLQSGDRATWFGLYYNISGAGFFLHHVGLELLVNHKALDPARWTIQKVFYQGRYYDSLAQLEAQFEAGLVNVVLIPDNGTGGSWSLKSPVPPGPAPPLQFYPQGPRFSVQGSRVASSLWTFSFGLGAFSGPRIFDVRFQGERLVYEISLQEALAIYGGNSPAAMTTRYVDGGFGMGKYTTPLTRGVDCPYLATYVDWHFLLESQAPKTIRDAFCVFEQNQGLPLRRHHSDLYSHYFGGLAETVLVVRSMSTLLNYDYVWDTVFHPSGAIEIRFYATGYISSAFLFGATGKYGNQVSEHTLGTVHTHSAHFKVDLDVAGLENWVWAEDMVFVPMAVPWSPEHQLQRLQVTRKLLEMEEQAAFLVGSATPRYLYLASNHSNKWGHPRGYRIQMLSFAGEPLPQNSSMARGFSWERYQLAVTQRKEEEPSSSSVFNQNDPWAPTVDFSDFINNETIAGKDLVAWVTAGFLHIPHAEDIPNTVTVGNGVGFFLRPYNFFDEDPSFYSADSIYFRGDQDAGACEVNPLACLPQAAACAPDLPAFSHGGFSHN
How it was run: (§1)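 Compound oxidation measured without substrate by peroxidase-coupled fluorometric read-out of resorufin formation over 40 min at 37 °C in HEPES buffer. Amplex Red 20 µM, HRP 4 U/ml, test compound at final 30 µM. Enzyme source was human recombinant SSAO or AOC4 from diluted dog serum. Benzylamine at 600 µM served as positive control. Signal is expressed relative to DMSO-only background, so a value near 1 means no turnover.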

[2] = molecular target: T3, Amine oxidase [copper-containing] 3; assay: Inhibition of recombinant human SSAO using benzylamine as substrate preincubated with enzyme for 30 mins followed by substrate addition and measured every 2.5 mins for 30 mins by Amplex-Red oxidation assay
[3] = Substrate activity at AOC4 in dog serum assessed as compound oxidation by measuring oxidative turnover at 30 uM measured for 40 mins by horseradish peroxidase-coupled amplex red reagent-based fluorometric assay relative to DMSO; assay type: ADME, cell-free, Canis lupus familiaris; how it was run: as §1

SMILES	IC50 (Protein-lysine 6-oxidase; read-out: pIC50 (converted)) [nM]	IC50 (Lysyl oxidase homolog 2; read-out: pIC50 (converted)) [nM]	fold change (FC) [1]	IC50 ([2]; read-out: pIC50 (converted)) [nM]	fold change (FC) [3]	IC50 (Protein-lysine 6-oxidase; read-out: IC50) [nM]	IC50 (Lysyl oxidase homolog 2; read-out: IC50) [nM]	IC50 ([2]; read-out: IC50) [nM]
Cc1c(-c2cccc(S(=O)(=O)N(C)C)c2)c2ccccc2n1C/C(F)=C/CN.Cl	2000	100	1.4	7940	> 4	–	–	–
CCOC(=O)c1ccc2c(c1)c(-c1cccc(S(=O)(=O)N(C)C)c1)c(C)n2C/C(F)=C/CN.Cl	6310	79.4	2.4	–	1	–	–	–
Cc1c(-c2cccc(S(=O)(=O)N(C)C)c2)c2cc(C(=O)O)ccc2n1C/C(F)=C/CN.Cl	–	–	1	–	1	1780	5	> 30000
